From ChEMBL document CHEMBL1811911, “Synthesis and antidepressant-like activity evaluation of sulphonamides and sulphonyl-hydrazones” (Bioorg Med Chem, 2011)
Calls of active or inactive are those of the source. The rule behind the calls is not given here.

Tests used:
Mus musculus [1] = assay: Antidepressant activity in Swiss mouse assessed as reduction of immobility duration at 10 mg/kg, ip administered 30 mins prior test measured during last 4 mins of 6 mins observation period by forced-swimming test relative to control; type: functional; set-up: scale not given: the % may be the effect or the level left; settings: route intraperitoneal
Mus musculus [2] = assay: Antidepressant activity in Swiss mouse assessed as reduction of immobility duration at 6 to 10 mg/kg, ip administered 30 mins prior test measured during last 4 mins of 6 mins observation period by forced-swimming test relative to control; type: functional, organism-based
Mus musculus [3] = assay: Antidepressant activity in Swiss mouse assessed as reduction of immobility duration at 6 to 10 mg/kg, ip measured after 6 mins by tail suspension test relative to control; type: functional; set-up: scale not given: the % may be the effect or the level left; settings: dose mg/kg 6-10; route intraperitoneal
How it was run: (§1)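 Tail suspension test (Steru method) in male adult Swiss mice (25–35 g), compound given ip acutely, vehicle 0.9% NaCl. Mice, isolated acoustically and visually, hung 50 cm above the floor by adhesive tape about 1 cm from tail tip; total immobility time recorded. Percent reduction = [(A−B)/A]×100, A control and B treated immobility.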

Mus musculus [4] = assay: Antidepressant activity in Swiss mouse assessed as immobility duration at 10 mg/kg, ip administered 30 mins prior test measured during last 4 mins of 6 mins observation period by forced-swimming test (reference value: 166 +/- 12.23 to 218.54 +/- 8.11 Secs); type: functional; settings: route intraperitoneal
Mus musculus [5] = assay: Toxicity in Swiss mouse assessed as number of rearing at 10 mg/kg, ip administered 30 mins prior test measured during last 4 mins of 6 mins observation period by forced-swimming test by locomotory test (reference value: 39.45 +/- 6.21); type: organism-based; set-up: dose 10 mg/kg, route intraperitoneal; settings: in vivo
Mus musculus [6] = assay: Toxicity in Swiss mouse assessed as number of squares crossed at 10 mg/kg, ip administered 30 mins proir test measured during last 4 mins of 6 mins incubation by forced-swimming test by locomotory test (reference value: 96.63 +/- 5.32); type: organism-based; set-up: dose 10 mg/kg, route intraperitoneal; settings: in vivo
Mus musculus [7] = assay: Antidepressant activity in Swiss mouse assessed as reduction of immobility duration at 10 mg/kg, ip administered 30 mins prior test measured during last 4 mins of 6 mins observation period by forced-swimming test (reference value: 0 %); type: functional; set-up: scale not given: the % may be the effect or the level left; settings: route intraperitoneal
Mus musculus [8] = assay: Antidepressant activity in Swiss mouse assessed as reduction of immobility duration at 10 mg/kg, ip measured after 6 mins by tail suspension test relative to control; type: functional; set-up: scale not given: the % may be the effect or the level left; settings: route intraperitoneal; how it was run: as §1
Mus musculus [9] = assay: Antidepressant activity in Swiss mouse assessed as reduction of immobility duration at 10 to 60 mg/kg, ip administered 30 mins prior test measured during last 4 mins of 6 mins observation period by forced-swimming test relative to control; type: functional
Mus musculus [10] = assay: Antidepressant activity in Swiss mouse assessed as reduction of immobility duration at 60 mg/kg, ip administered 30 mins prior test measured during last 4 mins of 6 mins observation period by forced-swimming test relative to control; type: functional; set-up: scale not given: the % may be the effect or the level left
Mus musculus [11] = assay: Antidepressant activity in Swiss mouse assessed as reduction of immobility duration at 30 to 60 mg/kg, ip measured after 6 mins by tail suspension test relative to control; type: functional; set-up: scale not given: the % may be the effect or the level left; settings: dose mg/kg 30-60; route intraperitoneal; how it was run: as §1
Mus musculus [12] = assay: Antidepressant activity in Swiss mouse assessed as reduction of immobility duration at 60 mg/kg, ip administered 30 mins prior test measured during last 4 mins of 6 mins observation period by forced-swimming test (reference value: 0 %); type: functional; set-up: scale not given: the % may be the effect or the level left; settings: route intraperitoneal
Mus musculus [13] = assay: Antidepressant activity in Swiss mouse assessed as reduction of immobility duration at 30 to 60 mg/kg, ip administered 30 mins prior test measured during last 4 mins of 6 mins observation period by forced-swimming test relative to control; type: functional, organism-based
Mus musculus [14] = assay: Antidepressant activity in Swiss mouse assessed as immobility duration at 60 mg/kg, ip administered 30 mins prior test measured during last 4 mins of 6 mins observation period by forced-swimming test (reference value: 166 +/- 12.23 to 218.54 +/- 8.11 Secs); type: functional; settings: route intraperitoneal
Mus musculus [15] = assay: Toxicity in Swiss mouse assessed as number of rearing at 60 mg/kg, ip administered 30 mins prior test measured during last 4 mins of 6 mins observation period by forced-swimming test by locomotory test (reference value: 39.45 +/- 6.21); type: organism-based; set-up: dose 60 mg/kg, route intraperitoneal; settings: in vivo
Mus musculus [16] = assay: Toxicity in Swiss mouse assessed as number of squares crossed at 60 mg/kg, ip administered 30 mins proir test measured during last 5 mins of 6 mins incubation by open-field test (reference value: 96.63 +/- 5.32); settings: in vivo
Mus musculus [17] = assay: Antidepressant activity in Swiss mouse assessed as immobility duration at 20 mg/kg, ip administered 30 mins prior test measured during last 4 mins of 6 mins observation period by forced-swimming test (reference value: 166 +/- 12.23 to 218.54 +/- 8.11 Secs); type: functional; settings: route intraperitoneal
How it was run: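 Male adult Swiss mice (25–35 g), group-housed under 12 h light (07:00–19:00) at 23 °C. Single ip dose, vehicle 0.9% NaCl, acute pre-treatment. Porsolt forced swim: individual cylinders (20 cm diameter) with 20 cm water at 24 °C, 6 min swim; immobility scored manually over last 4 min. %IM = (A−B)/A×100 versus vehicle group; N = 8–10 mice; ANOVA with Dunnett's test.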

Mus musculus [18] = assay: Antidepressant activity in Swiss mouse assessed as reduction of immobility duration at 30 mg/kg, ip administered 30 mins prior test measured during last 4 mins of 6 mins observation period by forced-swimming test (reference value: 0 %); type: functional; set-up: scale not given: the % may be the effect or the level left; settings: route intraperitoneal
Mus musculus [19] = assay: Antidepressant activity in Swiss mouse assessed as reduction of immobility duration at 6 to 30 mg/kg, ip administered 30 mins prior test measured during last 4 mins of 6 mins observation period by forced-swimming test relative to control; type: functional; set-up: scale not given: the % may be the effect or the level left; settings: dose mg/kg 6-30; route intraperitoneal
Mus musculus [20] = assay: Antidepressant activity in Swiss mouse assessed as reduction of immobility duration at 6 to 30 mg/kg, ip measured after 6 mins by tail suspension test relative to control; type: functional; set-up: scale not given: the % may be the effect or the level left; settings: dose mg/kg 6-30; route intraperitoneal; how it was run: as §1
Mus musculus [21] = assay: Antidepressant activity in Swiss mouse assessed as immobility duration at 30 mg/kg, ip administered 30 mins prior test measured during last 4 mins of 6 mins observation period by forced-swimming test (reference value: 166 +/- 12.23 to 218.54 +/- 8.11 Secs); type: functional; settings: route intraperitoneal
Mus musculus [22] = assay: Toxicity in Swiss mouse assessed as number of rearing at 30 mg/kg, ip administered 30 mins prior test measured during last 4 mins of 6 mins observation period by forced-swimming test by locomotory test (reference value: 39.45 +/- 6.21); type: organism-based; set-up: dose 30 mg/kg, route intraperitoneal; settings: in vivo
Mus musculus [23] = assay: Toxicity in Swiss mouse assessed as number of squares crossed at 30 mg/kg, ip administered 30 mins proir test measured during last 5 mins of 6 mins incubation by open-field test (reference value: 96.63 +/- 5.32); settings: in vivo
Mus musculus [24] = assay: Antidepressant activity in Swiss mouse assessed as reduction of immobility duration at 10 to 60 mg/kg, ip measured after 6 mins by tail suspension test relative to control; type: functional; set-up: scale not given: the % may be the effect or the level left; settings: dose mg/kg 10-60; route intraperitoneal; how it was run: as §1
Mus musculus [25] = assay: Antidepressant activity in Swiss mouse assessed as reduction of immobility duration at 3 mg/kg, ip administered 30 mins prior test measured during last 4 mins of 6 mins observation period by forced-swimming test relative to control; type: functional, organism-based; set-up: dose 3 mg/kg

SMILES	Activity (Mus musculus [1]) [%]	Activity (Mus musculus [3]) [%]	Time (Mus musculus [4]) [s]	Activity (Mus musculus [5])	Activity (Mus musculus [6])	Activity (Mus musculus [7]) [%]	other results
Cc1ccc(/C=N/NS(=O)(=O)c2ccc(N3C(=O)C4C5C=CC(C)(O5)C4C3=O)cc2)cc1 (centres undefined)	62.83	55.05	83	43	92.74	–	Activity (Mus musculus [2]): Active
COc1cc(/C=N/NS(=O)(=O)c2ccc(CN3C(=O)c4cccc5cccc(c45)C3=O)cc2)ccc1O	60.3	–	70.75	40.75	96.1	60.3	Activity (Mus musculus [8]): 74.65%
CC12C=CC(O1)C1C(=O)N(c3ccc(S(=O)(=O)N/N=C/c4ccc(Cl)c(Cl)c4)cc3)C(=O)C12 (centres undefined)	–	–	–	–	–	–	Activity (Mus musculus [9]): inactive
CC12C=CC(O1)C1C(=O)N(c3ccc(S(=O)(=O)N4CCCC4)cc3)C(=O)C12 (centres undefined)	85	–	133	33	96	33.33	Activity (Mus musculus [8]): 31.17%
O=C1C2C3C=CC(O3)C2C(=O)N1c1ccc(S(=O)(=O)N2CCCC2)cc1 (centres undefined)	–	–	–	–	–	–	Activity (Mus musculus [10]; route intraperitoneal): 28.8%; Activity (Mus musculus [11]): 58.85%; Activity (Mus musculus [12]): 54.8%; Activity (Mus musculus [13]): Active; Time (Mus musculus [14]): 92.95 s; Activity (Mus musculus [15]): 42.95; Activity (Mus musculus [16]): 86.74
O=C1C2C3C=CC(O3)C2C(=O)N1c1ccc(S(=O)(=O)N/N=C/c2ccc(O)cc2)cc1 (centres undefined)	–	–	–	–	–	–	Activity (Mus musculus [9]): inactive
CNCCC(Oc1ccc(C(F)(F)F)cc1)c1ccccc1 (centres undefined) [FLUOXETINE]	–	–	–	–	–	–	Time (Mus musculus [17]): 33.18 s
COc1cc(/C=N/NS(=O)(=O)c2ccc(CN3C(=O)c4ccccc4C3=O)cc2)ccc1O	–	–	–	–	–	–	Activity (Mus musculus [18]): 66.64%; Activity (Mus musculus [19]): 63.9%; Activity (Mus musculus [20]): 69.21%; Time (Mus musculus [21]): 55.37 s; Activity (Mus musculus [22]): 45.37; Activity (Mus musculus [23]): 106.45
CC12C=CC(O1)C1C(=O)N(c3ccc(S(=O)(=O)N4CCOCC4)cc3)C(=O)C12 (centres undefined)	28.8	23.69	131	38	101.12	36.3	Activity (Mus musculus [2]): Active
CN(C)CCCN1c2ccccc2CCc2ccccc21 [IMIPRAMINE]	–	–	49.85	–	–	57.3	–
CC12C=CC(O1)C1C(=O)N(c3ccc(S(=O)(=O)N/N=C/c4ccc(Cl)cc4)cc3)C(=O)C12 (centres undefined)	–	–	–	–	–	–	Activity (Mus musculus [10]; route intraperitoneal): 62.83%; Activity (Mus musculus [12]): 72.02%; Activity (Mus musculus [9]): Active; Activity (Mus musculus [24]): 62.87%; Time (Mus musculus [14]): 61 s; Activity (Mus musculus [15]): 41; Activity (Mus musculus [16]): 98.45
O=C1C2C3C=CC(O3)C2C(=O)N1c1ccc(S(=O)(=O)N/N=C/c2ccc([N+](=O)[O-])cc2)cc1 (centres undefined)	65.44	57.5	178.37	38.37	98.14	18.38	Activity (Mus musculus [2]): Active
O=C1c2cccc3cccc(c23)C(=O)N1Cc1ccc(S(=O)(=O)N2CCCC2)cc1	52.26	45.57	67.37	37.45	108.45	64.25	Activity (Mus musculus [25]): inactive
O=C1c2cccc3c(Cl)ccc(c23)C(=O)N1CCc1ccc(S(=O)(=O)N2CCCC2)cc1	–	–	82	42	86.74	56.49	Activity (Mus musculus [10]): inactive; Activity (Mus musculus [9]): inactive; Activity (Mus musculus [25]): inactive
O=C1c2cccc3cccc(c23)C(=O)N1Cc1ccc(S(=O)(=O)N2CCOCC2)cc1	60.3	57.14	66	36.67	98.85	64.89	Activity (Mus musculus [25]): inactive
O=C1c2cccc3c(Cl)ccc(c23)C(=O)N1Cc1ccc(S(=O)(=O)N2CCOCC2)cc1	52.63	30.61	–	–	–	–	Activity (Mus musculus [25]): inactive
COc1ccc(/C=N/NS(=O)(=O)c2ccc(N3C(=O)C4C5C=CC(C)(O5)C4C3=O)cc2)cc1 (centres undefined)	58.53	41.64	90.37	40.37	92.54	58.64	Activity (Mus musculus [2]): Active
O=C1c2ccccc2C(=O)N1Cc1ccc(S(=O)(=O)N/N=C/c2ccc([N+](=O)[O-])cc2)cc1	–	–	–	–	–	–	Activity (Mus musculus [12]): 68.52%; Activity (Mus musculus [9]; dose mg/kg 10-60, route intraperitoneal): 68.64%; Activity (Mus musculus [24]): 64.88%; Time (Mus musculus [14]): 52.25 s; Activity (Mus musculus [15]): 42.65; Activity (Mus musculus [16]): 92.54
